Test results published in paper PMC7610887 (Journal of psychopharmacology (Oxford, England), 2019).
Several values for one entry are separate records, joined by “and”; a condition that tells them apart may be missing. Equal values may be shown once. Read-outs that look alike come from different tables or passages of the source.

Assays:
Male Wistar rats [1] = experiment: Passive avoidance, scopolamine-induced deficit; format: in vivo, rat
[2] = 6-week GLP Safety and Toxicity study of UoS12258, cynomolgus monkey; format: in vivo; details: cynomolgus monkey, in vivo, po
cynomolgus monkeys = experiment: as above; format: in vivo; details: 6-week GLP
rats [3] = experiment: 6-week GLP Safety and Toxicity study of UoS12258, rat; format: in vivo
[4] = system: native neuronal AMPARs in rat cultured hippocampal neurons; details: rat primary hippocampal neurons; ref Ward et al., 2017; cited from earlier work
rats [5] = details: p.o.; ref Ward et al., 2017; cited from earlier work
Male Wistar rats [6] = details: p.o.; ref Ward et al., 2017; cited from earlier work
male Lister Hooded rats [7] = details: ref Ward et al., 2017, cited from earlier work
[8] = molecular target: Homomeric human GluA1 flip isoform (hGluA1i) (Homo sapiens, UniProt P42261); experiment: Intracellular Ca2+ influx assay; format: cell-based; details: relative to positive control LY404187
How it was run: (§1)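 AMPA receptor flip isoforms expressed in HEK-293 cells: hGluA1i, hGluA3i, hGluA4i and rat GluA2i by lipofectamine transient transfection, and hGluA2i stably. All were Q-unedited in TM2. Cells were seeded on poly-D-lysine 2 days before assay and loaded with Fluo-4AM (2 μM final) for 60 min in the dark in HEPES buffer, pH 7.3. Test compound (1:3 serial dilution) was added with glutamate (100 μM final), and FLIPR fluorescence was read. Maximum response was scaled to LY404187 run on each plate.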

hGluA2i AMPAR = hGluA2i AMPAR (Homo sapiens, UniProt P42262); experiment: Intracellular Ca2+ influx assay; format: cell-based
How it was run: as §1

hGluA3i AMPAR = hGluA3i AMPAR (Homo sapiens, UniProt P42263); experiment: Intracellular Ca2+ influx assay; format: cell-based
How it was run: as §1

hGluA4i AMPAR = hGluA4i AMPAR (Homo sapiens, UniProt P48058); experiment: Intracellular Ca2+ influx assay; format: cell-based
How it was run: as §1

rat GluA2i AMPAR = rat GluA2i AMPAR (Rattus norvegicus, UniProt P19491); experiment: Intracellular Ca2+ influx assay; format: cell-based
How it was run: as §1

[9] = system: Heteromeric hGluN1A/GluN2B NMDARs; experiment: Ca2+ flux assay or whole-cell patch clamp, NMDAR; format: cell-based, human; details: Ca2+ flux assay or whole-cell patch clamp (data not shown)
How it was run: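 HEK-293 cells were transduced with hGluN1A and hGluN2B BacMam vectors in the presence of 500 μM ketamine, then plated on poly-D-lysine, still with 500 μM ketamine, for 24 h. In the Ca2+ flux format, cells were loaded with Fluo-4AM (2 μM final) for 60 min, washed, then given test compound (1:3 serial dilution) plus glutamate (100 μM final), with FLIPR fluorescence read-out.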

[10] = system: Homomeric hGluK1 kainate receptors; experiment: Ca2+ flux assay or whole-cell patch clamp, GluK1; format: cell-based, human; details: Ca2+ flux assay or whole-cell patch clamp (data not shown)
How it was run: (§2)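 Kainate receptors in HEK cells: hGluK1 (Q-unedited) by lipofectamine transient transfection, hGluK2 stably expressed. Cells were seeded 24 h before assay. In the Ca2+ flux format, cells were loaded with Fluo-4AM (2 μM final) for 60 min in the dark, washed, then given test compound (1:3 serial dilution) plus glutamate (100 μM final), with FLIPR fluorescence read-out.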

Human GluK2 receptors = experiment: Ca2+ flux assay or whole-cell patch clamp, GluK2; format: cell-based; details: Ca2+ flux assay or whole-cell patch clamp (data not shown)
How it was run: as §2

hGluA2 AMPARs = hGluA2 AMPARs (Homo sapiens, UniProt P42262); experiment: Recombinant receptor whole-cell electrophysiology; format: cell-based; details: 1 mM glutamate
How it was run: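 HEK cells stably expressing hGluA2 were plated on poly-D-lysine coverslips and used 1-2 days later. Perforated-patch whole-cell recording at -60 mV used 2-5 MΩ pipettes, NaCl/HEPES external solution (pH 7.35) and CsCl/EGTA internal solution (pH 7.3). Glutamate (1 mM) was applied by fast perfusion for 2 s every 30 s, with or without test compound. Responses were related to the current from 1 mM glutamate alone.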

[11] = system: native neuronal AMPARs in rat cultured hippocampal neurons; experiment: Native receptor electrophysiology in cultured hippocampal neurons; format: cell-based
How it was run: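 Hippocampi from embryonic rats were trypsinised (0.05%, 30 min, 37 °C), dissociated and grown in Neurobasal/B27 for 5-13 days. Whole-cell voltage clamp was held at -70 mV, with AMPA (30 μM) applied for 2 s every 30 s by fast perfusion, with test compound at 1 nM-10 μM. Charge transfer, desensitisation and deactivation were compared with AMPA alone by paired t-test.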

[12] = In vivo electrophysiology, dentate gyrus population spike; set-up: species or system rat; details: male, Lister hooded, rat, brain, iv
anaesthetised rats = experiment: as above; set-up: species or system rat; details: 10 mg/kg i.v.; vehicle 70%
[13] = 7-day dose-range finding study, rat; format: in vivo; details: rat, plasma, po, 1600 mg/kg
rat [14] = experiment: 7-day dose-range finding study, rat; format: in vivo; details: doses of up to 1,600 mg/kg, 7-day
dog [15] = experiment: 7-day dose-range finding study, dog; format: in vivo; details: doses of up to 1,000 mg/kg
[16] = 4-week GLP safety assessment study, rat; format: in vivo; details: rat, plasma, po, 800 mg/kg
rat [17] = experiment: 4-week GLP safety assessment study, rat; format: in vivo
dog [18] = experiment: 4-week GLP safety assessment study, dog; format: in vivo
Solubility = format: physicochemical
pregnane X receptor = experiment: Pregnane X receptor activation; details: linked to a potential for drug-drug interactions
Novel object recognition = details: rat, in vivo, 0.1 mg/kg, 0.1 mg/kg p.o. sub-chronic
rats [19] = experiment: Novel object recognition; details: p.o.
[20] = Maximal electroshock threshold; details: male, Lister Hooded, rat, brain, oral, 30 mg/kg
male Lister Hooded rats [21] = experiment: Maximal electroshock threshold
[22] = relative to positive control LY404187

hGluA2i AMPAR, sequence (P42262 25-883 isoform P42262-2 limits assumed): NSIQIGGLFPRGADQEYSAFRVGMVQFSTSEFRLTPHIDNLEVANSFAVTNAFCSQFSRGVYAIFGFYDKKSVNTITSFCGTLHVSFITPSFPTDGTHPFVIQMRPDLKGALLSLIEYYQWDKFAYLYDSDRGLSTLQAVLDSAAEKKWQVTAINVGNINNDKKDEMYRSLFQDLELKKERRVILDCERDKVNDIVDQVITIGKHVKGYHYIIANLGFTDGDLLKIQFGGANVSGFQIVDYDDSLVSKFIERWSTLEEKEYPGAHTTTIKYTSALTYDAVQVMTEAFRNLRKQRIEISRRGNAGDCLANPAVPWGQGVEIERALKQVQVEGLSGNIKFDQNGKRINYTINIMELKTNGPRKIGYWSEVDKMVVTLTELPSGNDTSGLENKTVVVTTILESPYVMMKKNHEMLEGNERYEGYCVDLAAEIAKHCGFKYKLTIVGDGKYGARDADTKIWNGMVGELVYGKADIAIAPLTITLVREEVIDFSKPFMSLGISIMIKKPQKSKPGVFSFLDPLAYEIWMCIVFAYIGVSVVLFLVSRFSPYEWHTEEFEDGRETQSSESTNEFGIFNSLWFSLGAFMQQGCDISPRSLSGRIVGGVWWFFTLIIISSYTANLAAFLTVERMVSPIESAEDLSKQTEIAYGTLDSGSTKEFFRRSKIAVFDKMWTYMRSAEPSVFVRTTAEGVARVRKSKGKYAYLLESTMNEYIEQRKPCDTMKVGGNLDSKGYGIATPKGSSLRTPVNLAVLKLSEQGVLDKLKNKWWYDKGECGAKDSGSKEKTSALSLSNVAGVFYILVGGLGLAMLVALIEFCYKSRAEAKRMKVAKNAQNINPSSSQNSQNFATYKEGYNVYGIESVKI
rat GluA2i AMPAR, sequence (P19491 22-883 isoform P19491-2 limits assumed): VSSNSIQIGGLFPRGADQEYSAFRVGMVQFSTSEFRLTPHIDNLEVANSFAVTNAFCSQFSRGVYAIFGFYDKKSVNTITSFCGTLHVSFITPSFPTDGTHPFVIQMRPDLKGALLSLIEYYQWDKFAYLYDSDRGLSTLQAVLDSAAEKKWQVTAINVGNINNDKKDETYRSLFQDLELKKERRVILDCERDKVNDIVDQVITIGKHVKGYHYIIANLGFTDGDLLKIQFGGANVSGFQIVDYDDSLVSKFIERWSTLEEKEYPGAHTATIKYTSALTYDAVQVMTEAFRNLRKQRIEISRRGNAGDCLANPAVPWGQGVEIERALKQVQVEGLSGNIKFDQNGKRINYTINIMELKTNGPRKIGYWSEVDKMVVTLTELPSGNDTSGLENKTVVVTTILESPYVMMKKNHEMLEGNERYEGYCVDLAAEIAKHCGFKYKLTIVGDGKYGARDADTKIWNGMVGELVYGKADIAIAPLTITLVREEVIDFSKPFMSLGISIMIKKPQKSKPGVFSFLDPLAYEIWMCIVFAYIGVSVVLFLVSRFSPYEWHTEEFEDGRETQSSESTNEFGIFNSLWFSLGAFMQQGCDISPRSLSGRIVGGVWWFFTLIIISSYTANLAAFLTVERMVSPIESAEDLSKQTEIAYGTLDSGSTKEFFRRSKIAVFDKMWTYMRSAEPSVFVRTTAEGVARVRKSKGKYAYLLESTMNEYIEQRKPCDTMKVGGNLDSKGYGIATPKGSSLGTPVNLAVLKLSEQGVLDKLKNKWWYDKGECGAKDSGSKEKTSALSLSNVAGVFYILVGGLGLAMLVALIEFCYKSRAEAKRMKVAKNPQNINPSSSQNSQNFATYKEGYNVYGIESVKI
hGluA3i AMPAR, sequence (P42263 29-894 isoform P42263-2 limits assumed): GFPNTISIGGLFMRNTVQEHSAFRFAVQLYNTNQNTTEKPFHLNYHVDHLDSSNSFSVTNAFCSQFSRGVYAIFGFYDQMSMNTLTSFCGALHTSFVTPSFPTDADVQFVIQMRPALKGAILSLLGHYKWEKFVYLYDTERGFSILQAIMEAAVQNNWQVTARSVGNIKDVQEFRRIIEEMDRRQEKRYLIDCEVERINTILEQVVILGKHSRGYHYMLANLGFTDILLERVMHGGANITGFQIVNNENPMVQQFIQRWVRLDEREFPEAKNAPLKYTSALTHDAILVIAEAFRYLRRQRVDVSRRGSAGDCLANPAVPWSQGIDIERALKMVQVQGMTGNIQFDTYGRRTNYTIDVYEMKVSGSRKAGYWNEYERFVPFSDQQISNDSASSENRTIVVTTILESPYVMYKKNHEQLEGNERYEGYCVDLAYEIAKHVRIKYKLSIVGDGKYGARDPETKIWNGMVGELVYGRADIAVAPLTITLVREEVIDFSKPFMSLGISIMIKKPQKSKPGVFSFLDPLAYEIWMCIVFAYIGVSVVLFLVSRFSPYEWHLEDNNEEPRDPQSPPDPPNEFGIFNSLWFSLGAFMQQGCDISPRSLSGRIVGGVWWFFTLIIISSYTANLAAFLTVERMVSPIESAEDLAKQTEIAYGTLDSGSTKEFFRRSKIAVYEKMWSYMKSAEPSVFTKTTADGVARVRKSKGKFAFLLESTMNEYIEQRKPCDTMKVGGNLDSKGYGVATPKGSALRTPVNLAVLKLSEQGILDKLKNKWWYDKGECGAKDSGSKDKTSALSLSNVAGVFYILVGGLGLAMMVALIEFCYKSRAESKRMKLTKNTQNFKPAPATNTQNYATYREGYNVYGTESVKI
hGluA2 AMPARs, sequence (P42262 25-883 isoform P42262-2 limits assumed): as the sequence (P42262 25-883 isoform P42262-2 limits assumed) above
hGluA4i AMPAR, sequence (P48058 21-902): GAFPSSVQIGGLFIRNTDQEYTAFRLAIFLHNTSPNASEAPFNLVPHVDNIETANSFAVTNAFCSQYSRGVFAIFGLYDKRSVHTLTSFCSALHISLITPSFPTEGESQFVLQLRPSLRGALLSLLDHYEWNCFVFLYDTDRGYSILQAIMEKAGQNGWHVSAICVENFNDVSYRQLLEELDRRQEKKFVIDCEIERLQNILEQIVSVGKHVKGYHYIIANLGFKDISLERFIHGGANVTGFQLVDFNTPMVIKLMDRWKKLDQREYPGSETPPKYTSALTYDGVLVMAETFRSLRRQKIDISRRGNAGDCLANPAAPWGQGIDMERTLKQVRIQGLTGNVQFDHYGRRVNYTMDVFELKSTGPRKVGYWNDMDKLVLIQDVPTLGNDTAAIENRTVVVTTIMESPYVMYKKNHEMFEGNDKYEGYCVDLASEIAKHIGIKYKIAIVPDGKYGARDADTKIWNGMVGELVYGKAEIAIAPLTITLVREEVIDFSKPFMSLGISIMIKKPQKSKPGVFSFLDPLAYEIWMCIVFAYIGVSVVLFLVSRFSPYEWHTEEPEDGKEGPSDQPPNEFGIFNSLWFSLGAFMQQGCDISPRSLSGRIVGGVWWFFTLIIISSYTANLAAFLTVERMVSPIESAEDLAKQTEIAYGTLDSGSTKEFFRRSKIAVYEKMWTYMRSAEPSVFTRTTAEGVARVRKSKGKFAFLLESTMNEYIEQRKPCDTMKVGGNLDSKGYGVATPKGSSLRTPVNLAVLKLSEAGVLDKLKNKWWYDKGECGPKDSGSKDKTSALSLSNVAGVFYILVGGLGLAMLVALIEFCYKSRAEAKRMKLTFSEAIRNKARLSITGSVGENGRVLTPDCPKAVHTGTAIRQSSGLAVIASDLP
Homomeric human GluA1 flip isoform (hGluA1i), sequence (P42261 19-906 isoform P42261-2 limits assumed): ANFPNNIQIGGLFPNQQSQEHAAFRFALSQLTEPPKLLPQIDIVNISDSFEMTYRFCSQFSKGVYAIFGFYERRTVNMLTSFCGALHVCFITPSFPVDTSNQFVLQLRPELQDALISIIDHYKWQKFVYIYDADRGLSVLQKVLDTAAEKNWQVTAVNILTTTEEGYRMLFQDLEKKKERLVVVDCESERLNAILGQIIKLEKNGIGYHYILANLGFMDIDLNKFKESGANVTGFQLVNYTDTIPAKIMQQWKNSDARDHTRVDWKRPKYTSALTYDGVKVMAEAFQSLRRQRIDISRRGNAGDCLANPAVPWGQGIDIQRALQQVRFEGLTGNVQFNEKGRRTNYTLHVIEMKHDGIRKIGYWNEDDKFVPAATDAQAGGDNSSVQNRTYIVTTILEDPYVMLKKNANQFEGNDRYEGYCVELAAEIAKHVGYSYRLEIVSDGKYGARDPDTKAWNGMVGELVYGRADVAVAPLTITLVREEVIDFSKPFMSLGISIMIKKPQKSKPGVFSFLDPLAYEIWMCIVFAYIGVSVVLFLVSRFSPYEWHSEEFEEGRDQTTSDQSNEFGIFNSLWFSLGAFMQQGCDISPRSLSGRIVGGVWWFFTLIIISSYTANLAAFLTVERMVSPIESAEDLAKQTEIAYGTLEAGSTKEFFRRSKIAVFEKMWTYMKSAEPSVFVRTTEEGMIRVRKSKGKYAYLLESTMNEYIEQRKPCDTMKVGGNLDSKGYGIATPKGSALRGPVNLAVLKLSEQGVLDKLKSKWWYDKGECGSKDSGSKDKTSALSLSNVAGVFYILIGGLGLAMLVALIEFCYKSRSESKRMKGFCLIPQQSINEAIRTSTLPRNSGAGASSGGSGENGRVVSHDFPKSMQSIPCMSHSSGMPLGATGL

## CN1[C@@H]2C[C@@H](OC(=O)[C@H](CO)c3ccccc3)C[C@H]1[C@@H]1O[C@@H]12 [scopolamine, reference compound]
Male Wistar rats [1]; scopolamine 1 mg/kg i.p., vehicle 457 ± 83 s
  step-through latency: 157 ± 46 s

## CC(C)S(=O)(=O)N[C@H]1Cc2ccc(-c3ccc(F)nc3)cc2C1 [UoS12258, N-[(2S)-5-(6-fluoro-3-pyridinyl)-2,3-dihydro-1H-inden-2-yl]-2-propanesulfonamide]
[2]
  NOAEL at 6 weeks: 2.5 mg/kg
Cynomolgus monkeys
  dose at which convulsions were observed: 4 mg/kg
Rats [3]
  dose at which convulsions were observed: 10 mg/kg
[4]
  maximal potentiation in the charge transfer: 310%
Rats [5]
  MED, NOR following sub-chronic dosing: 0.01 mg/kg
  MED, acute-dosing NOR: 0.3 mg/kg
Male Wistar rats [6]
  MED, reversal of scopolamine-induced deficit: 3 mg/kg
Male Lister Hooded rats [7]; 100 mg/kg p.o.
  brain exposure: around 5.0 μg/g
  proconvulsant effect in MEST: comparable to that of the positive control picrotoxin
Male Lister Hooded rats [7]; p.o.
  proconvulsant dose in MEST: 10 mg/kg

## O=C(c1ccc(-n2nc(C(F)(F)F)c3c2CCCC3)cc1)N1CCCC1 [MDI-222, 1-[4-(1-pyrrolidinylcarbonyl)phenyl]-3-(trifluoromethyl)-4,5,6,7-tetrahydro-1H-indazole]
[8]
  Max. % response: 30 ± 2 (4) %
hGluA2i AMPAR
  EC50: 5 µM
hGluA2i AMPAR; [22]
  Max. % response: 123 ± 7% and 123 ± 7 (9) %
hGluA3i AMPAR
  EC50: 31.6 µM
hGluA3i AMPAR; [22]
  Max. % response: 53 ± 3 (3) %
hGluA4i AMPAR
  EC50: 7.94 µM
hGluA4i AMPAR; [22]
  Max. % response: 76 ± 1 (4) %
Rat GluA2i AMPAR
  EC50: 3.98 µM
Rat GluA2i AMPAR; [22]
  Max. % response: 76 ± 8 (4) %
[9]
  effect on glutamate-induced currents: no effects
[10]
  effect on glutamate-induced currents: no effects
Human GluK2 receptors
  effect on glutamate-induced currents: no effects
hGluA2 AMPARs; 100 nM
  potentiation of glutamate-evoked charge transfer (area under the curve): 121 ± 7%
hGluA2 AMPARs; 10 μM
  potentiation of glutamate-evoked charge transfer (area under the curve): 702 ± 40%
[11]; 1 nM
  Charge transfer, normalised to AMPA alone: 1.14 ± 0.05
  Deactivation, normalised to AMPA alone: 1.06 ± 0.04
  Desensitisation, normalised to AMPA alone: 0.77 ± 0.10
[11]; 10 nM
  Charge transfer, normalised to AMPA alone: 1.37 ± 0.09
  Deactivation, normalised to AMPA alone: 1.19 ± 0.15
  Desensitisation, normalised to AMPA alone: 0.81 ± 0.05
[11]; 100 nM
  Charge transfer, normalised to AMPA alone: 1.33 ± 0.12
  Deactivation, normalised to AMPA alone: 1.29 ± 0.17
  Desensitisation, normalised to AMPA alone: 0.76 ± 0.03
[11]; 1 μM
  Charge transfer, normalised to AMPA alone: 1.28 ± 0.14
  Deactivation, normalised to AMPA alone: 1.33 ± 0.17
  Desensitisation, normalised to AMPA alone: 0.72 ± 0.04
[11]; 10 μM
  Charge transfer, normalised to AMPA alone: 1.62 ± 0.15
  Deactivation, normalised to AMPA alone: 2.79 ± 0.43
  Desensitisation, normalised to AMPA alone: 0.25 ± 0.08
  increase in charge transfer (maximal potentiation): 62%
[11]; AMPA 30 μM
  minimum effective concentration, charge transfer: 1 nM
  minimum effective concentration, desensitisation: 10 nM
[11]; no agonist
  inward current when applied in the absence of AMPA: did not invoke an inward current
[12]
  concentration at 20 min: 11600 ng/g
Anaesthetised rats
  dentate gyrus population spike amplitude: 139 % of baseline
Male Wistar rats [1]; p.o.
  MED, reversal of scopolamine-induced deficit: 10 mg/kg
[13]
  Cmax: ~15000 ng/mL
Rat [14]
  convulsions / tolerability: did not produce convulsions
Dog [15]
  convulsions / tolerability: did not produce convulsions
[16]
  Cmax: 13 to 17000 ng/mL
Rat [17]; 4-week study
  systemic exposure on Day 28 relative to Day 1, fold lower: up to 6 fold
Rat [17]; highest dose 800 mg/kg, 4-week GLP
  convulsions: no convulsions observed
Dog [18]; 4-week study
  systemic exposure on Day 28 relative to Day 1, fold lower: ≤ 9 fold
Dog [18]; highest dose 1,000 mg/kg, 4-week GLP
  convulsions: no convulsions observed
Solubility
  solubility: poor solubility
Pregnane X receptor
  pregnane X receptor: activation
Novel object recognition; mean blood level
  concentration at 30 min: 7 ng/mL
Novel object recognition; mean brain level
  concentration at 30 min: 9 ng/g
Rats [19]; acute single-dose
  minimal effective dose (D2 index), acute: 0.3 mg/kg
Rats [19]; sub-chronic (7-day) dosing
  minimal effective dose, sub-chronic: 0.1 mg/kg
[20]
  concentration at 0.5 h: ~4700 ng/g
Male Lister Hooded rats [21]; 30 mg/kg p.o.
  brain drug concentration: approximately 4.7 μg/g
Male Lister Hooded rats [21]; 3, 10 and 30 mg/kg p.o.
  CC50 lower than vehicle-treated rats: 10-15%
Male Lister Hooded rats [21]; up to 30 mg/kg p.o.
  effect on seizure threshold: did not significantly affect the seizure threshold
